High-throughput results (PubChem BioAssay)
A selection: hits, their analogues and other compounds. The true share with any hit is near 1.4%.
Glyco luc inh: blocks N-linked glycosylation in D54 reporter cells. D54 ERlucT glycosylation luciferase reporter, 24 h; percent of 100 nM tunicamycin response. reporter increase, % at 12.5 µM. 360,000 compounds, 0.23% hits. AID 588692;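 active = mean luciferase reporter signal, scaled so untreated is 0 and the glycosylation-blocking control 100, at or above a set limit in every replicate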;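 also: luciferase carries N-glycosylation sites so blocking glycosylation raises the light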
CDK5 p35 inh: blocks human CDK5/p35 kinase activity. 330,000 compounds, 0.01% hits. Recombinant CDK5/p35, ADP-Glo luminescence, 60 min. AID 488839. inhibition, % at 10 µM;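 active = highest replicate inhibition of at least 50% and at least 75% of replicates reaching 50%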
Target sequence (Q00535 whole entry, looked up): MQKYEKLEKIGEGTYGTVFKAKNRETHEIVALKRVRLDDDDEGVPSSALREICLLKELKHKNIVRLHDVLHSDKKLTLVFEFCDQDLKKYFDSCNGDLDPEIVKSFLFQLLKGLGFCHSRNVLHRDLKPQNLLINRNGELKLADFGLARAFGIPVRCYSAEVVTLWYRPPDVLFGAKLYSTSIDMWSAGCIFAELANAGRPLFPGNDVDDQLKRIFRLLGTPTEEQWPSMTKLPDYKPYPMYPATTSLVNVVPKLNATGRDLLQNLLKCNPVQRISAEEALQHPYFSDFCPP
Target sequence (Q15078 whole entry, looked up): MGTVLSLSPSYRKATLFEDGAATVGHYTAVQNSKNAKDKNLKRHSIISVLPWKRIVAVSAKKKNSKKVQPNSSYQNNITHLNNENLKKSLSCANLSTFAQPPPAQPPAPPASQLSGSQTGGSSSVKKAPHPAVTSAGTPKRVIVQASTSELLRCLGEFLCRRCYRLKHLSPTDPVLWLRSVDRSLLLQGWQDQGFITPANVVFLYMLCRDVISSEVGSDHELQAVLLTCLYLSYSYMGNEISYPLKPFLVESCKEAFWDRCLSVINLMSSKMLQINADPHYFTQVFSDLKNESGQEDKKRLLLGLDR
CAL PDZ FP-1: inhibitors of human CAL PDZ peptide binding; Q9HD26; purified CAL PDZ, TMR-peptide fluorescence polarization, 1 h; inhibition, % at 24.9 µM; 300,000 compounds, 0.92% hits; AID 602252;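 active = mean inhibition of at least 30% with at least half of replicates also reaching 30%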
PvdQ acylase: blocks Pseudomonas aeruginosa PvdQ acylase activity | purified PvdQ acylase, fluorescence plate reader | inhibition, % at 10 µM | 340,000 compounds, 0.063% hits; in the data active = inhibition above about 30%, passing the limit was not always enough
Vif imaging: inhibitors of HIV Vif | AID 602346 | HEK293T cells, Vif self-association by quenched fluorescence, imaging, 24 h | 340,000 compounds, 0.35% hits | inhibition, % at 7.49 µM; in the data active = inhibition above about 50%, passing the limit was not always enough
CAL PDZ FP-2: inhibitors of human CAL PDZ peptide binding | Q9HD26 | purified CAL PDZ, TMR-peptide fluorescence polarization, 1 h | inhibition, % at 20 µM | 330,000 compounds, 0.02% hits | AID 504414;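 active = highest replicate inhibition of at least 40%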
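Material – purified CerCALP PDZ construct · Detection – FP readout, S and P plane fluorescence · Measure – percent inhibition from loss of millipolarization · Controls – unlabelled peptide for full inhibition, DMSO wells as neutral · Probe or stimulus – TMR-labelled reporter peptide T*-PRC34 bound in PDZ groove · Times – 1 h at RT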
Numbers stand for hits.

What do the screens show for `Cn1ccc2ccc(C3=CC(=O)C[C@H](c4ccc(F)cc4)C3)cc21`?
Glyco luc inh: inactive; CDK5 p35 inh: inactive; CAL PDZ FP-1: inactive; PvdQ acylase: inactive; Vif imaging: inactive; CAL PDZ FP-2: inactive

How did CCc1ccc(Oc2coc3cc(OCC(=O)Nc4cc(C)ccc4C)ccc3c2=O)cc1 do in these assays?
Glyco luc inh: 66.1; CDK5 p35 inh: inactive; CAL PDZ FP-1: inactive; PvdQ acylase: inactive; Vif imaging: inactive; CAL PDZ FP-2: inactive

What do the screens show for `CS(=O)(=O)c1ccc(C(=O)NC2CCCc3ccccc32)cc1` (stereo unspecified)?
Glyco luc inh: inactive; CDK5 p35 inh: inactive; CAL PDZ FP-1: 58; PvdQ acylase: inactive; Vif imaging: inactive; CAL PDZ FP-2: inactive

Results for CC1=NN(C(=O)COc2ccccc2C)C(O)(c2ccc(Cl)cc2)C1 (stereo unspecified) ?
Glyco luc inh: inactive; CDK5 p35 inh: inactive; CAL PDZ FP-1: inactive; PvdQ acylase: inactive; Vif imaging: inactive; CAL PDZ FP-2: inactive

How did COc1cc(C(=O)OCC(=O)N2CCCCC2C)ccc1OCc1c(C)noc1C (stereo unspecified) do in these assays?
Glyco luc inh: inactive; CDK5 p35 inh: inactive; CAL PDZ FP-1: 45.7; PvdQ acylase: inactive; Vif imaging: inactive; CAL PDZ FP-2: inactive

How did Cc1c(NS(=O)(=O)c2ccc(Br)s2)c(=O)n(-c2ccccc2)n1C do in these assays?
Glyco luc inh: inactive; CDK5 p35 inh: inactive; CAL PDZ FP-1: inactive; PvdQ acylase: inactive; Vif imaging: inactive; CAL PDZ FP-2: inactive

How did CC(=O)Nc1ccc(C(=O)N/N=C/c2ccccc2OCc2ccccc2)cc1 do in these assays?
Glyco luc inh: 41; CDK5 p35 inh: inactive; CAL PDZ FP-1: inactive; PvdQ acylase: inactive; Vif imaging: inactive; CAL PDZ FP-2: inactive

Results for CC(C)(C)NC(=O)C[C@H]1C[C@H](C(=O)N2CCCCC2)[C@@]2(C)c3[nH]c4cc(-c5ccco5)ccc4c3CCN2C1=O ?
Glyco luc inh: inactive; CDK5 p35 inh: inactive; CAL PDZ FP-1: 65; PvdQ acylase: inactive; Vif imaging: inactive; CAL PDZ FP-2: inactive

Results for COc1cc(CN2C[C@@H](CO)O[C@@H](n3cnc4c(N(C)C)ncnc43)C2)cc(OC)c1OC ?
Glyco luc inh: inactive; Vif imaging: inactive

Results for CCc1ccc(NC(=O)Cn2c3[n+](c4c(F)c(F)ccc42)CCCCC3)cc1 ?
Glyco luc inh: inactive; CDK5 p35 inh: inactive; CAL PDZ FP-1: inactive; PvdQ acylase: inactive; Vif imaging: inactive; CAL PDZ FP-2: inactive

What do the screens show for `O=C(CN1CCC(n2nnc3cc(C(F)(F)F)ccc32)CC1)Nc1ccc2c(c1)OCCO2`?
Glyco luc inh: inactive; CDK5 p35 inh: inactive; CAL PDZ FP-1: 49; PvdQ acylase: inactive; Vif imaging: inactive; CAL PDZ FP-2: inactive

How did COc1ccc(OCCC(=O)OCC(=O)NCc2ccc(F)cc2)cc1 do in these assays?
Glyco luc inh: inactive; CDK5 p35 inh: inactive; CAL PDZ FP-1: 46.5; PvdQ acylase: inactive; Vif imaging: inactive; CAL PDZ FP-2: inactive

What do the screens show for `C=CCOc1ccc(C2NC(=O)c3ccccc3O2)cc1OC` (stereo unspecified)?
Glyco luc inh: inactive; Vif imaging: inactive

Results for CCCc1cc(C(=O)NC(C)C2CCCO2)cs1 (stereo unspecified) ?
Glyco luc inh: inactive; CDK5 p35 inh: inactive; CAL PDZ FP-1: inactive; PvdQ acylase: inactive; Vif imaging: inactive; CAL PDZ FP-2: inactive

Results for COc1ccc(-c2csc(C(O)c3ccc(F)c(OC)c3)n2)cc1 (stereo unspecified) ?
Glyco luc inh: inactive; Vif imaging: inactive

Results for COC(=O)c1ccc(C(=O)OC)c(NC(=O)COC(=O)C23CC4CC(CC(O)(C4)C2)C3)c1 ?
Glyco luc inh: inactive; CDK5 p35 inh: inactive; CAL PDZ FP-1: inactive; PvdQ acylase: inactive; Vif imaging: 52; CAL PDZ FP-2: inactive

How did O=[N+]([O-])c1cccnc1N/N=C/c1ccccc1O do in these assays?
Glyco luc inh: inactive; CDK5 p35 inh: inactive; CAL PDZ FP-1: 76.3; PvdQ acylase: inactive; Vif imaging: inactive; CAL PDZ FP-2: inactive

Results for COc1ccc(S(=O)(=O)NCCC(=O)OCC(=O)c2ccc[nH]2)cc1[N+](=O)[O-] ?
Glyco luc inh: inactive; CDK5 p35 inh: inactive; CAL PDZ FP-1: 46; PvdQ acylase: inactive; Vif imaging: inactive; CAL PDZ FP-2: inactive

Results for CCCNC(=O)C1(C)CCCN(Cc2csc3ccccc23)C1 (stereo unspecified) ?
Glyco luc inh: inactive; Vif imaging: inactive

How did COc1ccc2[nH]c(=O)c(CN(C(C)=O)c3cc(C)ccc3C)cc2c1 do in these assays?
Glyco luc inh: inactive; Vif imaging: inactive

Results for COc1cc(NC(=O)COC(=O)Cc2ccsc2)cc(OC)c1 ?
Glyco luc inh: inactive; CDK5 p35 inh: inactive; CAL PDZ FP-1: inactive; PvdQ acylase: inactive; Vif imaging: inactive; CAL PDZ FP-2: inactive

How did Cc1ccccc1S(=O)(=O)Nc1nc2ccccc2nc1NCCO do in these assays?
Glyco luc inh: inactive; CDK5 p35 inh: inactive; CAL PDZ FP-1: inactive; PvdQ acylase: inactive; Vif imaging: 51.5; CAL PDZ FP-2: inactive

What do the screens show for `COc1cc(C(=O)NCC(=O)OCC(=O)c2ccc[nH]2)cc(OC)c1OC`?
Glyco luc inh: inactive; CDK5 p35 inh: inactive; CAL PDZ FP-1: 61; PvdQ acylase: inactive; Vif imaging: inactive; CAL PDZ FP-2: inactive

How did CCN(CCS(=O)(=O)c1ccc(Br)cc1)Cc1nc2ccccc2c(=O)[nH]1 do in these assays?
Glyco luc inh: inactive; CDK5 p35 inh: inactive; CAL PDZ FP-1: inactive; PvdQ acylase: inactive; Vif imaging: inactive; CAL PDZ FP-2: inactive

How did COc1ccc(N[C@@H]2CCN3C(=O)c4ccccc4[C@@H]3C[C@H]2O)cc1 do in these assays?
Glyco luc inh: inactive; CDK5 p35 inh: inactive; CAL PDZ FP-1: inactive; PvdQ acylase: inactive; Vif imaging: inconclusive; CAL PDZ FP-2: inactive

Results for COc1ccc2[nH]c(=O)c(CN(C(=O)c3cccnc3)c3ccc(C)cc3C)cc2c1 ?
Glyco luc inh: inactive; CDK5 p35 inh: inactive; CAL PDZ FP-1: 34; PvdQ acylase: inactive; Vif imaging: inactive; CAL PDZ FP-2: inactive

What do the screens show for `Cc1cc(-c2nnc3n2N=C(c2ccc(-c4ccccc4)cc2)CS3)n[nH]1`?
Glyco luc inh: 37.3; CDK5 p35 inh: inactive; CAL PDZ FP-1: inactive; PvdQ acylase: inactive; Vif imaging: inactive; CAL PDZ FP-2: inactive

Results for O=C(NC1CCCc2ccccc21)c1ccccc1 (stereo unspecified) ?
Glyco luc inh: inactive; CDK5 p35 inh: inactive; CAL PDZ FP-1: inactive; PvdQ acylase: inactive; Vif imaging: inactive; CAL PDZ FP-2: inactive

Results for COC(=O)c1ccc(OCC(=O)c2ccc(O)cc2O)cc1 ?
Glyco luc inh: inactive; CDK5 p35 inh: inactive; CAL PDZ FP-1: inactive; PvdQ acylase: inactive; Vif imaging: inactive; CAL PDZ FP-2: inactive

How did COc1cc(C(=O)NCCc2cn3ccc(C)cc3n2)cc(OC)c1OC do in these assays?
Glyco luc inh: inactive; CDK5 p35 inh: inactive; PvdQ acylase: inactive; Vif imaging: 96.4; CAL PDZ FP-2: inactive
